Results published in ChEMBL document CHEMBL3297710, “Polyhydroxy cyclohexanols from a Dendrodochium sp. fungus associated with the sea cucumber Holothuria nobilis Selenka” (J Nat Prod, 2014).
Activity calls are given as the source filed them. The rule behind the calls is not given here.

Assays:
[1] = system: A549; test: Cytotoxicity against human A549 cells assessed as growth inhibition by MTT assay; assay type: functional, cell-based
Method in brief: (§1)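 Modified MTT colorimetric assay on human lung adenocarcinoma A549 and human osteosarcoma MG63 cells, with adriamycin as the positive control.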

[2] = system: Trichophyton rubrum; test: Antifungal activity against Trichophyton rubrum Cmccftla assessed as growth inhibition by automatic microplate reader analysis; assay type: functional
Method in brief: (§2)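 Broth microdilution growth read by optical density at 630 nm on a microplate reader. MIC80 was taken as the first well showing roughly 80% growth reduction relative to the drug-free well.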

[3] = system: Nannizzia gypsea; test: Antifungal activity against Microsporum gypseum Cmccfmza assessed as growth inhibition by automatic microplate reader analysis; assay type: functional; method in brief: as §2
[4] = system: Candida parapsilosis; test: Antifungal activity against Candida parapsilosis 22019 assessed as growth inhibition by automatic microplate reader analysis; assay type: functional; details: Lodderomyces parapsilosis; method in brief: as §2
[5] = system: Cryptococcus neoformans; test: Antifungal activity against Cryptococcus neoformans 32609 assessed as growth inhibition by automatic microplate reader analysis; assay type: functional; method in brief: as §2
[6] = system: Aspergillus fumigatus; test: Antifungal activity against Aspergillus fumigatus 07544 assessed as growth inhibition by automatic microplate reader analysis; assay type: functional; method in brief: as §2
[7] = system: Candida albicans; test: Antifungal activity against Candida albicans Y0109 assessed as growth inhibition by automatic microplate reader analysis; assay type: functional; method in brief: as §2
[8] = system: MG-63; test: Cytotoxicity against human MG63 cells assessed as growth inhibition by MTT assay; assay type: functional, cell-based; method in brief: as §1
[9] = system: Candida albicans; test: Antifungal activity against Candida albicans SC5314 assessed as growth inhibition by automatic microplate reader analysis; assay type: functional; method in brief: as §2
[10] = system: Nakaseomyces glabratus; test: Antifungal activity against Candida glabrata 537 assessed as growth inhibition by automatic microplate reader analysis; assay type: functional; method in brief: as §2

Structure (SMILES) | inhibition [1] | MIC80 [2] [µg/mL] | MIC80 [3] [µg/mL] | MIC80 [4] [µg/mL] | MIC80 [5] [µg/mL] | MIC80 [6] [µg/mL] | MIC80 [7] [µg/mL] | inhibition [8] | MIC80 [9] [µg/mL] | MIC80 [10] [µg/mL] | IC50 [1]
C[C@@H](O)/C=C/C=C/[C@H]1OC[C@H]2[C@@H](O)[C@@H](O)[C@H](O)C[C@@H]21 | inactive | > 64 | > 64 | > 64 | > 64 | > 64 | > 64 | inactive | > 64 | > 64 | –
OC(Cn1cncn1)(Cn1cncn1)c1ccc(F)cc1F [FLUCONAZOLE] | – | 1 | 8 | 1 | 1 | > 64 | 0.25 | – | 0.25 | 2 | –
CN(C/C=C/C#CC(C)(C)C)Cc1cccc2ccccc12 [TERBINAFINE] | – | 1 | 0.25 | 8 | 8 | 4 | > 64 | – | 64 | 8 | –
CCC(C)n1ncn(-c2ccc(N3CCN(c4ccc(OCC5COC(Cn6cncn6)(c6ccc(Cl)cc6Cl)O5)cc4)CC3)cc2)c1=O (configuration not stated) [ITRACONAZOLE] | – | 2 | 4 | 8 | 4 | 32 | 4 | – | 4 | 2 | –
CC(=O)N1CCN(c2ccc(OCC3COC(Cn4ccnc4)(c4ccc(Cl)cc4Cl)O3)cc2)CC1 (configuration not stated) [KETOCONAZOLE] | – | 0.0625 | 0.125 | 0.25 | 0.25 | 2 | 0.0625 | – | 0.125 | 0.125 | –
C/C=C/C=C/C=C/[C@H]1C[C@@H](O)C[C@H](O)[C@@H]1CO | inactive | 8 | 16 | 16 | 8 | > 64 | 16 | inactive | 16 | 16 | –
C/C=C/C=C/C=C/[C@H]1C[C@@H](O)[C@H](O)C(=O)[C@@H]1CO | inactive | 16 | > 64 | 16 | 16 | > 64 | 16 | inactive | 16 | 16 | –
C[C@@H](c1ncncc1F)[C@](O)(Cn1cncn1)c1ccc(F)cc1F [VORICONAZOLE] | – | 0.125 | 0.5 | 2 | 0.25 | 4 | 0.5 | – | 0.25 | 0.25 | –
COc1cccc2c1C(=O)c1c(O)c3c(c(O)c1C2=O)C[C@@](O)(C(=O)CO)C[C@@H]3O[C@H]1C[C@H](N)[C@H](O)[C@H](C)O1 [DOXORUBICIN] | – | – | – | – | – | – | – | inactive | – | – | Not Active
C/C=C/C=C/C=C/[C@H]1C[C@@H](O)[C@H](O)[C@H](O)[C@@H]1CO | inactive | > 64 | > 64 | > 64 | > 64 | > 64 | 16 | inactive | > 64 | > 64 | –
